# Results: ChEMBL document CHEMBL1124262, “Cardiotonic agents. Synthesis and inotropic activity of a series of isoquinolin-3-ol derivatives” (J Med Chem, 1988)
# Assays:
# Canis familiaris [1] = assay: Percent change in mean arterial blood pressure (MAP) in anesthetized open chest dogs iv administration at 1.875 mg/kg; assay type: functional, Canis lupus familiaris
# In short: (§1)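 Anesthetized open-chest dogs, one drug per animal. Compound is in DMF diluted to 10% in saline, or given as the HCl salt in saline. It is infused into the femoral vein by pump at 0.58-2.2 mL/min in 3-4 stepwise cumulative doses, each over 5 min after the prior peak. Readings are CF by right-ventricle strain gauge, dP/dtmax by Millar LV catheter, HR by cardiotachometer and MAP from femoral artery, as % change from predrug control.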
# Canis familiaris [2] = assay: Percent increase in contractile force (CF) in anesthetized open-chest dogs iv administration of 1.875 mg/kg; assay type: functional, Canis lupus familiaris
# In short: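 Anesthetized open-chest dogs. After a right thoracotomy, contractile force was recorded by a Walton Brodie strain gauge sutured to the right ventricle at 100 g baseline tension. Compound was given iv by infusion pump into a femoral vein, one drug per animal, in three to four stepwise increasing doses. Each dose ran over 5 min, starting once the previous dose's effect peaked. Values are % increase over predrug control vs cumulative mg/kg dose.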
# Canis familiaris [3] = assay: Percent change in left ventricular pressure (dP/dtmax) in anesthetized dog after iv administration at 1.875 mg/kg; assay type: functional, Canis lupus familiaris, Heart left ventricle; in short: as §1
# Canis familiaris [4] = assay: Percent change in heart rate (HR) in anesthetized open chest dogs after a iv dose of 1.875 mg/kg; assay type: functional, Canis lupus familiaris; in short: as §1
# Canis familiaris [5] = assay: Change in heart contractile force of anaesthetized, open chest dogs following 0.875 mg/kg i.v. administration.; assay type: functional, Canis lupus familiaris; settings: route intravenous; in short: as §1
# Canis familiaris [6] = assay: Change in heart rate of anaesthetized, open chest dogs following 0.875 mg/kg i.v. administration.; assay type: functional, Canis lupus familiaris; settings: route intravenous; in short: as §1
# Canis familiaris [7] = assay: Change in left ventricular pressure of anaesthetized, open chest dogs following 0.875 mg/kg i.v. administration.; assay type: functional, Canis lupus familiaris, Heart left ventricle; settings: route intravenous; in short: as §1
# Canis familiaris [8] = assay: Percent change in mean arterial blood pressure (MAP) in anesthetized open chest dogs iv administration at 0.8750 mg/kg; assay type: functional, Canis lupus familiaris; settings: dose 0.875 mg/kg; in short: as §1
Structure (SMILES),Change (Canis familiaris [1]) [%],Increase (Canis familiaris [2]) [%],Increase (Canis familiaris [3]) [%],Change (Canis familiaris [4]) [%],Increase (Canis familiaris [5]) [%],Change (Canis familiaris [6]) [%],Increase (Canis familiaris [7]) [%],Change (Canis familiaris [8]) [%]
COc1cc2c(C)nc(O)c(CCC(=O)N(C)C)c2cc1OC,-14,16,-5,-2,,,,
COc1ccc2c(C)nc(O)cc2c1OC,1,,13,3,28,,,
CCc1nc(O)c(CCC(=O)OC)c2cc(OC)c(OC)cc12,,,,,47,10,33,-3
CCCc1nc(O)c(CCC(=O)OC)c2cc(OC)c(OC)cc12,-4,17,19,,,2,,
COc1cc2c(C)nc(O)c(CCC(N)=O)c2cc1OC,-9,49,29,11,,,,
COC(=O)Cc1c(O)nc(C)c2cc(OC)c(OC)cc12,,,,,42,6,28,-1
CCOC(=O)CCc1c(O)nc(C)c2cc(OC)c(OC)cc12,,,,,60,8,20,-4
COc1cc2c(C)nc(O)c(CC(C)C)c2cc1OC,-6,39,25,10,,,,
COC(=O)CCc1c(O)ncc2cc(OC)c(OC)cc12,,,,,53,7,24,-4
COc1ccc2cc(O)nc(C)c2c1,,,,,114,19,87,-18
COC(=O)c1c(O)nc(C)c2cc(OC)c(OC)cc12,-3,39,19,6,,,,
Cc1nc(O)c(Cl)c2cc3c(cc12)OCO3,-22,88,51,28,,,,
COC(=O)CCc1c(O)ncc2cc3c(cc12)OCO3,0,26,28,6,,,,
CNC(=O)CCc1c(O)nc(C)c2cc(OC)c(OC)cc12,-5,62,,7,,,40,
CCOc1cc2cnc(O)cc2cc1OC,0,34,32,7,,,,
CNC(=O)c1c(O)nc(C)c2cc(OC)c(OC)cc12,4,2,17,0,,,,
CCOc1cc2cc(O)nc(C)c2cc1OCC,,,,,84,15,42,-11
COC(=O)CCc1c(O)nc(C)c2cc3c(cc12)OCO3,,,,,131,38,118,-21
COc1cc2c(C)nc(O)c(CCC(=O)OC(C)C)c2cc1OC,-6,22,15,3,,,,
COC(=O)CCc1c(O)nc(C)c2c(OC)c(OC)c(OC)cc12,,,,,22,8,20,-4
COc1cc2c(C)nc(O)c(CCC(=O)O)c2cc1OC,-3,75,42,5,,,,
COC(=O)CCc1c(O)nc(C(C)C)c2cc(OC)c(OC)cc12,3,15,17,7,,,,
